One assay concerns HeLa. As to the kind of experiment: Cytotoxicity against human HeLa cells after 72 hrs by MTT assay. The class given is functional, cell-based. The gist of the method:
(§1)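 Cells allowed to attach as monolayers, then exposed to compounds at various concentrations in culture medium for 72 h; controls got deionized water (compound stock solvent). MTT added ([…]) for 3 h, supernatant removed, cells dissolved in DMSO, absorbance at 570 nm. CC50 = concentration reducing MTT signal 50% versus untreated controls.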

A further assay relates to CNE. Description: Cytotoxicity against human CNE cells after 72 hrs by MTT assay. Type of assay: functional, cell-based. The gist of the method:
as §1

A further assay has as its system KB. Description: Cytotoxicity against human KB cells after 72 hrs by MTT assay. The class given is functional, cell-based. The gist of the method: as §1
For the next assay, the system named is PC-3. As to the kind of experiment: Cytotoxicity against human PC3 cells after 72 hrs by MTT assay. The class given is functional, cell-based. The conditions noted are these: PC-3, 72 h. The gist of the method: as §1
Assay [1] in a line: Cytotoxicity against human Bel7404 cells after 72 hrs by MTT assay. The conditions noted are these: BEL-7404, 72 h. The class given is functional, cell-based. The procedure, abridged: as §1
Another assay has as its system A549. Description: Cytotoxicity against human A549 cells after 72 hrs by MTT assay. Type of assay: functional, cell-based. The conditions noted are these: A549, 72 h. The procedure, abridged:
as §1

A short description of assay [2]: Inhibition of alpha glucosidase. The gist of the method: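 α-Glucosidase (25 µL at 0.2 U/mL) with p-nitrophenyl-α-D-glucopyranoside (25 µL of 23.2 mM), sample at various concentrations, in 67 mM phosphate buffer pH 6.8. Reaction stopped with 1 M Na2CO3; p-nitrophenol release read at 405 nm. Blanks lacked enzyme; negative control had buffer instead of sample; acarbose as positive control. Percent inhibition from corrected ODs; IC50 calculated from this.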

SMILES strings stand for the structures.

For the compound `O=C(/C=C/c1ccc(O)cc1)OC/C=C/c1ccccc1`, the concentration for half-maximal inhibition (IC50) was 160 µM in the assay with HeLa; 162 µM in the assay with CNE; above 100 µg/mL in the assay with KB; 143 µM in the assay on PC-3; above 100 µg/mL in assay [1]; 120 µM with A549. In assay [2], the IC50 came to 65 µM.

With `O=C(/C=C/c1ccc(O)c(O)c1)OC/C=C/c1ccccc1`, the IC50 worked out at 171 µM in the assay on HeLa; 214 µM in the assay on CNE; 54 µM in the assay with KB; 123 µM with PC-3; 91 µM in assay [1]; 71 µM in the assay with A549. Moreover, the IC50 in assay [2] turned out to be 97 µM.

As for `COc1ccc(/C=C/COC(=O)/C=C/c2cc(OC)c(OC)c(OC)c2)cc1OC`, the IC50 is 64 µM in the assay with HeLa; above 100 µg/mL with CNE; above 100 µg/mL with KB; 80 µM in the assay with PC-3; 212 µM in assay [1]; 172 µM in the assay on A549.

Regarding `COc1ccc(/C=C/COC(=O)/C=C/c2ccc([N+](=O)[O-])cc2)cc1OC`, the IC50 in the assay with HeLa is above 100 µg/mL; in the assay on CNE, above 100 µg/mL; in the assay on KB, 165 µM; with PC-3, 212 µM; in assay [1], above 100 µg/mL; with A549, above 100 µg/mL.

Regarding `COc1cc(/C=C/COC(=O)/C=C/c2cc(OC)c(OC)c(OC)c2)cc(OC)c1OC`, the IC50 in the assay on HeLa is 43 µM; with CNE it was 50 µM; in the assay on KB, 206 µM; in the assay with PC-3, 189 µM; in assay [1], above 100 µg/mL; in the assay with A549 it was 180 µM. In assay [2], the IC50 came out at 110 µM.

Turning to `O=C(CCc1ccc(O)c(O)c1)OCCCc1ccccc1`, the IC50 with HeLa is 171 µM; in the assay with CNE, 235 µM; with KB, 125 µM; in the assay on PC-3, 189 µM; in assay [1], above 100 µg/mL; in the assay on A549 it was 138 µM. In assay [2], this compound returned an IC50 of 73 µM.

Consider `COCOc1ccc(/C=C/C(=O)OC/C=C/c2ccc(OC)cc2)cc1`, for which the IC50 is 46 µM in the assay on HeLa; above 100 µg/mL in the assay with CNE; above 100 µg/mL in the assay on KB; 226 µM in the assay on PC-3; above 100 µg/mL in assay [1]; above 100 µg/mL in the assay on A549.

With `COc1ccc(/C=C/COC(=O)/C=C/c2ccc(O)cc2)cc1`, the IC50 worked out at 95 µM in the assay on HeLa; 40 µM in the assay with CNE; 143 µM in the assay on KB; 88 µM in the assay with PC-3; 193 µM in assay [1]; 72 µM in the assay on A549.

With `COc1ccc(CCCOC(=O)CCc2cc(OC)c(OC)c(OC)c2)cc1OC`, the IC50 in the assay on HeLa is above 100 µg/mL; in the assay on CNE, above 100 µg/mL; in the assay with KB, 124 µM; in the assay with PC-3, 104 µM; in assay [1], above 100 µg/mL; in the assay on A549, above 100 µg/mL.

As for `COc1ccc(CCCOC(=O)CCc2ccc(O)cc2)cc1`, the IC50 was above 100 µg/mL in the assay with HeLa; 287 µM in the assay on CNE; 820 µM with KB; 283 µM in the assay on PC-3; 108 µM in assay [1]; 186 µM in the assay on A549.

Consider `COCOc1ccc(/C=C/C(=O)OC/C=C/c2ccccc2)cc1OCOC`, for which the IC50 is above 1000 µM with HeLa; above 100 µg/mL with CNE; 202 µM in the assay with KB; above 1000 µM with PC-3; above 100 µg/mL in assay [1]; above 100 µg/mL with A549.

For `COc1ccc(/C=C/COC(=O)/C=C/c2ccc(OC)c(OC)c2)cc1OC`, the IC50 in the assay with HeLa was 86.7 µM; with CNE it was above 100 µg/mL; in the assay on KB it was 133 µM; with PC-3, 92 µM; in assay [1], 136 µM; with A549 it was 181 µM.

Turning to `COc1ccc(/C=C/C(=O)OC/C=C/c2ccc(OC)c(OC)c2)cc1`, the IC50 in the assay on HeLa was 167 µM; in the assay with CNE, above 100 µg/mL; with KB it was above 100 µg/mL; in the assay with PC-3, 181 µM; in assay [1], above 100 µg/mL; with A549, above 100 µg/mL.

In the case of `C[C@H]1O[C@H](O[C@H]2[C@H](O)[C@@H](O)[C@@H](O[C@H]3[C@H](O)[C@@H](O)C(O)O[C@@H]3CO)O[C@@H]2CO)[C@H](O)[C@@H](O)[C@@H]1N[C@H]1C=C(CO)[C@@H](O)[C@H](O)[C@H]1O` (stereo partly drawn) [ACARBOSE], in assay [2], it took 680 µM to reach half-maximal inhibition (IC50).
